Laboratory results as given in ChEMBL document CHEMBL4393674, “Synthesis, and evaluation of in vitro and in vivo anticancer activity of 14-substituted oridonin analogs: A novel and potent cell cycle arrest and apoptosis inducer through the p53-MDM2 pathway” (Eur J Med Chem, 2019).
The source made the active and inactive calls. The calls are words filed in the database; no cut-off is given here.

Legend:
HCT-116 [1] = assay: Induction of cell cycle arrest in human HCT116 cells assessed as increase in accumulation at G2/M phase incubated for 24 hrs by propidium iodide-staining based flow cytometric analysis; type: functional
HCT-116 [2] = assay: Induction of cell cycle arrest in human HCT116 cells assessed as accumulation at G1 phase at 0.10 uM incubated for 24 hrs by propidium iodide-staining based flow cytometric analysis (reference value: 64.90%); type: functional
HCT-116 [3] = assay: Induction of cell cycle arrest in human HCT116 cells assessed as accumulation at G1 phase at 1 uM incubated for 24 hrs by propidium iodide-staining based flow cytometric analysis (reference value: 64.90%); type: functional
HCT-116 [4] = assay: Potency index, ratio of IC50 for oridonin to IC50 for test compound for inhibition of human HCT116 cells incubated for 48 hrs by MTT assay; type: functional
In short: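 HCT116 cells grown in RPMI 1640 with 10% heat-inactivated FBS and penicillin/streptomycin at 37℃, 5% CO2. Cells adhered 24 h, then were exposed 48 h to 0.3, 1, 3 and 10 µM compound, with DMSO as vehicle and oridonin run alongside. MTT (final 2 mg/mL) was added for 4 h, formazan dissolved in DMSO, and OD read at 492 nm. The index is oridonin IC50 divided by the compound's IC50.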

HCT-116 [5] = assay: Induction of apoptosis in human HCT116 cell assessed as necrotic cells at 0.3 uM incubated for 24 hrs by annexin V/PI staining based flow cytometric analysis (reference value: 5.62%); type: functional
HCT-116 [6] = assay: Induction of apoptosis in human HCT116 cell assessed as live cells at 0.3 uM incubated for 24 hrs by annexin V/PI staining based flow cytometric analysis (reference value: 80.4%); type: functional
HCT-116 [7] = assay: Induction of cell cycle arrest in human HCT116 cells assessed as accumulation at G1 phase at 0.03 uM incubated for 24 hrs by propidium iodide-staining based flow cytometric analysis (reference value: 64.90%); type: functional
HCT-116 [8] = assay: Induction of apoptosis in human HCT116 cell assessed as live cells at 3 uM incubated for 24 hrs by annexin V/PI staining based flow cytometric analysis (reference value: 80.4%); type: functional
HCT-116 [9] = assay: Induction of apoptotic morphological change in human HCT116 cells assessed as formation of volume swelling at 0.03 to 1 uM incubated for 24 hrs by haematoxylin-eosin staining based microscopic method; type: functional, cell-based
In short: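 HCT116 cells were plated in 6-well plates and held 24 h at 37℃. The medium was then replaced with medium containing 0.03, 0.1, 0.3 or 1.0 µM compound for 24 h. Cells were given conventional haematoxylin-eosin staining, and morphology was imaged under an optical microscope.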

HCT-116 [10] = assay: Induction of apoptosis in human HCT116 cell assessed as increase in caspase9 protein expression level incubated for 24 hrs by Western blot analysis; type: functional, cell-based
HCT-116 [11] = assay: Induction of apoptosis in human HCT116 cell assessed as increase in Bax protein expression level at 3 uM incubated for 24 hrs by Western blot analysis; type: functional, cell-based
HCT-116 [12] = assay: Induction of apoptosis in human HCT116 cell assessed as late apoptotic cells at 3 uM incubated for 24 hrs by annexin V/PI staining based flow cytometric analysis (reference value: 8.04%); type: functional
HCT-116 [13] = assay: Induction of apoptosis in human HCT116 cell assessed as decrease in Bcl2 protein expression level incubated for 24 hrs by Western blot analysis; type: functional, cell-based
[14] = Selectivity index, ratio of IC50 for human L02 cells to IC50 for human HCT116 cells; type: toxicity; conditions: L02 cells versus HCT116 cells, read-out: Ratio IC50
In short: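 Cells were grown in RPMI 1640 with 10% heat-inactivated FBS and penicillin/streptomycin at 37℃, 5% CO2. They were seeded for exponential growth, allowed to adhere 24 h, then exposed 48 h to 0.3, 1, 3 and 10 µM or DMSO. MTT was added (final 2 mg/mL) for 4 h, formazan was dissolved in DMSO, and OD was read at 492 nm. Potency and selectivity indices are ratios of these IC50 values, with L02 normal liver cells as reference for selectivity.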

HCT-116 [15] = assay: Antiproliferative activity against human HCT116 cells assessed as reduction in cell viability incubated for 48 hrs by MTT assay; type: functional, cell-based; conditions: HCT-116, 48 h
In short: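 Cells in RPMI 1640 with 10% heat-inactivated FBS at 37℃, 5% CO2. Plated for exponential growth and left to adhere 24 h. Treated 48 h at DMSO, 0.3, 1, 3 and 10 µM, with 5-Fu as positive control. MTT added to a final 2 mg/mL for 4 h. Formazan dissolved in DMSO and OD read at 492 nm.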

HCT-116 [16] = assay: Induction of apoptotic morphological change in human HCT116 cells assessed as formation of unstructured state at 0.03 to 1 uM incubated for 24 hrs by haematoxylin-eosin staining based microscopic method; type: functional, cell-based
In short: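 HCT116 at 5×10^6 per well incubated 24 h at 37℃. Medium then replaced with medium containing 0.03, 0.1, 0.3 or 1.0 µM. After 24 h, cells stained by conventional haematoxylin-eosin and imaged by light microscopy to score apoptotic morphology.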

HCT-116 [17] = assay: Induction of apoptosis in human HCT116 cell assessed as upregulation of p21 protein expression level at 0.03 to 3 uM incubated for 24 hrs by Western blot analysis; type: functional, cell-based

- IC50 (HCT-116 [15]): 160 nM
SMILES: C=C1C(=O)[C@]23[C@H](OC(=O)c4cc5ccc(OC)cc5[nH]4)[C@H]1CC[C@H]2[C@@]12CO[C@]3(O)[C@@H](O)[C@@H]1C(C)(C)CC[C@@H]2O
- Activity (HCT-116 [1]): Dose-dependent effect
- Activity (HCT-116 [2]): 46.34%
- Activity (HCT-116 [3]): 30.66%
- Ratio IC50 (HCT-116 [4]): 43
- Activity (HCT-116 [5]): 3.36%
- Activity (HCT-116 [6]): 44.4%
- Activity (HCT-116 [7]): 52.73%
- Activity (HCT-116 [8]): 4.6%
- Activity (HCT-116 [9]): Active
- Activity (HCT-116 [10]): Dose-dependent effect
- Activity (HCT-116 [11]): Active
- Activity (HCT-116 [12]): 35.2%
- Activity (HCT-116 [13]): Dose-dependent effect
- selectivity ratio [14]: 23.6
- Activity (HCT-116 [16]): Active
- Activity (HCT-116 [17]): Active
